Measured values as given in ChEMBL document CHEMBL4002644, “Discovery of GBT440, an Orally Bioavailable R-State Stabilizer of Sickle Cell Hemoglobin” (ACS Med Chem Lett, 2017).
Active and inactive are the calls of the source. The rule behind the calls is not given here.

Key:
[1] = tested on: Hemoglobin HbA (Homo sapiens), P69905+P68871 [E7V]; test: (§1) Induction of R-state stabilization of Hb betaGlu6Val mutant in sickle disease patient purified HbS/HbA mixture assessed as change from baseline of partial pressure of O2 at which HbS is 50% saturated with O2 at 30 uM preincubated for 45 mins followed by oxygenation for 10 mins and subsequent deoxygenation by hemoximetry relative to control
Summary of the method: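 Oxygen equilibrium curves were run on a Hemox Analyzer using Hb purified from sickle disease blood (an HbA/HbS mixture) at 25 μM. Compound was tested at 30 μM, or at 500 μM where noted. The read-out was the % change from baseline in the pO2 at which HbS is 50% saturated (Δp50).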

[2] = species on record: Homo sapiens; test: Induction of R-state stabilization of sickle cell Hb betaGlu6Val mutant purified from sickle cell patient assessed as inhibition of KH2PO4-induced polymerization by measuring change from baseline of delay time for onset of polymerization at 75 uM preincubated for 1 hr followed by deoxygenation for …; parameters: scale not given: the % may be the effect or the level left
[3] = tested on: Hemoglobin HbA (Homo sapiens), P69905+P68871 [E7V]; test: (§2) Induction of R-state stabilization of Hb betaGlu6Val mutant in sickle cell disease transfused human whole blood assessed as change from baseline of partial pressure of O2 at which HbS is 50% saturated with O2 at 1 mM preincubated for 45 mins followed by 20 mins oxygenation/deoxygenation cycle by hemoximetry relative to control
Summary of the method: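 Whole blood from transfused SCD subjects, at 20% hematocrit (Hb 1 mM), was run with compound at 1 mM. Oxygen equilibrium curves were measured by hemoximetry. The value is the % change from baseline in the pO2 giving 50% O2 saturation (Δp50).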

[4] = tested on: Rattus norvegicus; test: Dose normalized AUC (0 to infinity) in Sprague-Dawley rat at 7.2 to 120 mg/kg, po by LC-MS/MS analysis; format: ADME, organism-based; settings: in vivo
Summary of the method: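 Rat oral PK: AUC(0–∞) divided by the oral dose, expressed as (ng·h/mL)/(mg/kg).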

[5] = tested on: Blood; test: Half life in Sprague-Dawley rat blood at 7.2 to 120 mg/kg, po by LC-MS/MS analysis; format: ADME, organism-based; settings: in vivo
[6] = tested on: Hemoglobin HbA (Homo sapiens), P69905+P68871 [E7V]; test: as §2, with “sickle” for “sickle cell”, “patient purified HbS/HbA mixture” for “transfused human whole blood”, “5” for “1”
[7] = tested on: Hemoglobin HbA (Homo sapiens), P69905+P68871 [E7V]; test: as §1, with “100” for “30”, “20” for “oxygenation for 10”, “oxygenation/deoxygenation cycle” for “and subsequent deoxygenation”

Row | Activity [1] [%] | Structure (SMILES) | further results
1 | 21.9 | COc1cc(C=O)c(OCc2cncc(-c3nnn[nH]3)c2)cn1 | –
2 | 28.2 | COc1cc(C=O)c(OCc2cc(-c3cn[nH]c3)cn3ccnc23)cn1 | –
3 | 17.1 | COc1cc(C=O)c(OCc2cnccc2-c2cn[nH]c2)cn1 | –
4 | 61.7 | Cc1ccc(OCc2cccnc2-c2ccnn2C(C)C)c(C=O)n1 | Activity [2]: 62.6%; Activity [3]: 65.4%; AUC/dose [4]: 1710 ng·h/mL/mg/kg; t1/2 [5]: 1.5 h
5 | – | O=Cc1ccc(CO)o1 | Activity [6]: Active
6 | 59.6 | CC(C)n1nccc1-c1ncccc1COc1cnc(O)cc1C=O | Activity [2]: 128%; Activity [3]: 62.5%
7 | 44.4 | COc1cc(C=O)c(OCc2cccn3ccnc23)cn1 | –
8 | 3.5 | COc1cc(C=O)c(OCc2cc(C#N)cn3ccnc23)cn1 | –
9 | 4 | COc1cc(C=O)c(OCc2cc3ccccc3nc2Cl)cn1 | –
10 | 2.8 | COc1cc(C=O)c(OCc2cc(-c3ccn[nH]3)cn3ccnc23)cn1 | –
11 | 23.1 | COc1cc(C=O)c(OCc2ccnc3cccnc23)cn1 | –
12 | 37 | COc1cc(C=O)c(OCc2cccc3ocnc23)cn1 | –
13 | 29.4 | COc1cc(C=O)c(OCc2cncc(-c3ccn(C)n3)c2)cn1 | –
14 | 29.1 | COc1cc(C=O)c(OCc2c(-c3cc[nH]n3)ccn3ccnc23)cn1 | –
15 | 11.2 | COc1cc(C=O)c(OCc2cncc(-c3ccnn3C)c2)cn1 | –
16 | 21.1 | COc1cc(C=O)c(OCc2cc(-c3nn[nH]n3)cn3ccnc23)cn1 | –
17 | 33 | COc1ccc(OCc2cccn3ccnc23)c(C=O)c1 | Activity [7]: Active
18 | 32.7 | COc1cc(C=O)c(OCc2cccc3c2cnn3C)cn1 | –
19 | 11.7 | COc1cc(C=O)c(OCc2cc(Br)cn3ccnc23)cn1 | –
20 | 42.2 | COc1cc(C=O)c(OCc2cccn3c(C)nnc23)cn1 | –
21 | – | CC(C)n1nccc1-c1ncccc1COc1ccccc1C=O | Activity [2]: 136%; Activity [3]: 80.6%; AUC/dose [4]: 1059 ng·h/mL/mg/kg; t1/2 [5]: 2.1 h
